This is one part of a sample in which hits are shown more often than they occur.
IDH1 mut inh: inhibitors of human IDH1 R132H; O75874; IDH1 R132H reductase, diaphorase/resazurin fluorescence, 60 min; AID 624101; 70,000 compounds, 0.18% hits; inhibition, % at 10 µM; in the data active means inhibition above about 34%; inconclusive means no clear call, values can overlap the other calls; inactive means below about 11%
Target sequence (O75874 whole entry R132H): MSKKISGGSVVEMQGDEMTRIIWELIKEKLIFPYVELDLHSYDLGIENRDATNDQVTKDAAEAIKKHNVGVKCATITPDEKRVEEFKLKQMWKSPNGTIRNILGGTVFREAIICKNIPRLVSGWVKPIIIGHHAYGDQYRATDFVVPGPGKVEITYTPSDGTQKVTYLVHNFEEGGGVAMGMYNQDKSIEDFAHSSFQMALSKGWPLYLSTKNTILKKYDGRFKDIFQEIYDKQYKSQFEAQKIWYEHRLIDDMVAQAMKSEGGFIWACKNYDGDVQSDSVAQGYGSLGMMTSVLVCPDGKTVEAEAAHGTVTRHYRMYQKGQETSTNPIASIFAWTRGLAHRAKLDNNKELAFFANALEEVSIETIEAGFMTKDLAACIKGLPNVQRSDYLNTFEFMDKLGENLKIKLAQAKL
T cruzi growth-1: T. cruzi proliferation inhibition; T. cruzi beta-gal in NIH3T3, GalScreen luminescence, 90 h; inhibition, % at 8.34 µM; 77,000 compounds, 5.9% hits; AID 624255;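 active means mean inhibition above about 93%, with at least 55% of replicates each passing it, limit read from the data, passing the limit was not always enough; inconclusive means only one of those two conditions holds; inactive means neither condition holds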
KDM4C inh: inhibitors of human demethylase GASC-1 KDM4C; Q9H3R0; AID 720574; GST-KDM4C 2-372, H3K9me3 peptide, LANCE TR-FRET; 96,000 compounds, 0.15% hits; inhibition, % at 12.5 µM;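 active means mean replicate inhibition above about 25%, with at least 55% of replicates also reaching it, limit read from the data, passing the limit was not always enough; inconclusive means only one of those two conditions met; inactive means neither condition met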
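System: N-terminal GST-fused human GASC-1 (KDM4C) fragment, residues 2-372; amount: enzyme final amount 10 nM; incubation: reaction 30 min RT, detection step 1 h RT; medium: HEPES buffer, pH 7.5, plus ascorbate; technique: LANCE TR-FRET, Eu antibody, ULight-streptavidin, EDTA, ex 340 nm, em 618/671 nm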
T cruzi growth-2: inhibitors of T. cruzi proliferation | T. cruzi beta-gal in NIH3T3, GalScreen luminescence, 90 h | 5,600 compounds, 72% hits | inhibition, % at 8.35 µM | shares compounds with T cruzi growth-1;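 active means mean replicate inhibition above about 95% and at least 55% of replicates individually reaching it, limit read from the data; inconclusive means only one of the two criteria is met; inactive means neither criterion is met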
T cruzi growth-3: inhibitors of T. cruzi proliferation; AID 651740; shares compounds with T cruzi growth-1; inhibition, % at 2.09 µM; T. cruzi beta-gal in NIH3T3, GalScreen luminescence, 90 h; 5,600 compounds, 21% hits;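 active means mean inhibition above about 95%, with at least 55% of replicates also reaching it, limit read from the data; inconclusive means meets just one of the two conditions; inactive means meets neither condition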
3T3 cytotox: NIH/3T3 (mouse) viability loss. shares compounds with T cruzi growth-1. NIH/3T3 viability, CellTiter-Glo ATP luminescence, 90 h. cytotoxicity (signal decrease), % at 8.35 µM. 5,600 compounds, 14% hits. AID 651742;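 active means mean signal decrease across replicates above about 35% based on untreated-well scatter, with enough replicates individually passing, limit read from the data; inconclusive means no rule stated though some were filed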
3T3 cytotox 2: kills mouse NIH/3T3 fibroblasts | 5,600 compounds, 56% hits | AID 651744 | shares compounds with T cruzi growth-1 | inhibition, % at 24.9 µM | NIH/3T3 viability, CellTiter-Glo ATP luminescence, 90 h;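 active means mean loss of cell viability signal at or above a set limit, and enough replicates individually reaching it; inconclusive means meets only the mean limit or only the replicate share; inactive means meets neither condition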
Hits are given with their value.

For C[C@@H]1CCCCO[C@@H](CN(C)C(=O)Nc2ccc(F)cc2)[C@@H](C)CN([C@H](C)CO)C(=O)c2cc(NC(=O)Nc3ccc4c(c3)OCO4)ccc2O1 the results were IDH1 mut inh inactive, T cruzi growth-1 inactive and KDM4C inh inactive.
C[C@@H]1CN([C@@H](C)CO)S(=O)(=O)c2ccc(-c3cccc(C#N)c3)cc2O[C@H]1CN(C)C(=O)c1ccccc1 was read as IDH1 mut inh inactive, T cruzi growth-1 inactive and KDM4C inh inactive.
For COc1ccc(CN(C)C[C@H]2Oc3ccc(NC(=O)Nc4ccc5c(c4)OCO5)cc3CC(=O)N([C@H](C)CO)C[C@H]2C)cc1 the results were IDH1 mut inh inactive, T cruzi growth-1 99, KDM4C inh inactive, T cruzi growth-2 110, T cruzi growth-3 inactive, 3T3 cytotox inactive and 3T3 cytotox 2 inactive.
`CC(C)CC#Cc1cnc2c(c1)C(=O)N([C@@H](C)CO)C[C@@H](C)[C@@H](CN(C)Cc1ccc3c(c1)OCO3)O2` gave IDH1 mut inh inactive, T cruzi growth-1 101.1, KDM4C inh inactive, T cruzi growth-2 105.4, T cruzi growth-3 inactive, 3T3 cytotox inactive and 3T3 cytotox 2 92.5.
COc1ccc(CN(C)C[C@H]2Oc3ccc(NS(=O)(=O)c4ccc(OC)cc4)cc3CC(=O)N([C@H](C)CO)C[C@@H]2C)cc1 was read as IDH1 mut inh inactive and KDM4C inh inactive.
CO[C@H]1CN(C)C(=O)c2ccc(NS(=O)(=O)c3cccc(F)c3)cc2OC[C@H](C)N(Cc2cc(F)ccc2F)C[C@H]1C was read as IDH1 mut inh inactive and KDM4C inh inactive.
For C[C@@H]1CN([C@H](C)CO)S(=O)(=O)c2ccc(-c3ccncc3)cc2O[C@H]1CN(C)C(=O)c1cccc(F)c1 the results were IDH1 mut inh inactive, T cruzi growth-1 112.8, KDM4C inh inactive, T cruzi growth-2 inactive, T cruzi growth-3 inactive, 3T3 cytotox inactive and 3T3 cytotox 2 47.2.
`C[C@@H]1CCCCO[C@H](CN(C)C(=O)c2ccccc2)[C@@H](C)CN([C@H](C)CO)C(=O)c2cc(NC(=O)Nc3ccc(C(F)(F)F)cc3)ccc2O1` gave IDH1 mut inh inactive, T cruzi growth-1 inconclusive, KDM4C inh inactive, T cruzi growth-2 106, T cruzi growth-3 inactive, 3T3 cytotox inactive and 3T3 cytotox 2 33.
For C[C@@H]1CN([C@H](C)CO)S(=O)(=O)c2ccc(C#Cc3ccccn3)cc2O[C@@H]1CN(C)Cc1ccc(F)cc1 the results were IDH1 mut inh inactive, T cruzi growth-1 115.7, KDM4C inh inactive, T cruzi growth-2 105.1, T cruzi growth-3 inactive, 3T3 cytotox inactive and 3T3 cytotox 2 24.3.
Screening CSc1cccc(N2C(=S)NC3c4ccccc4OC24CCCC34)c1 (stereo not given) returned IDH1 mut inh inactive.
For O=[N+]([O-])c1ccc(OCc2nc(-c3ccccn3)no2)cc1 the results were IDH1 mut inh inactive.
For C[C@@H]1CN([C@H](C)CO)C(=O)CCCn2cc(nn2)CO[C@@H]1CN(C)C(=O)Nc1cccc(F)c1 the results were T cruzi growth-1 inactive and KDM4C inh inactive.
For C[C@@H]1CN([C@H](C)CO)C(=O)c2cc(NC(=O)Nc3cccc4ccccc34)ccc2O[C@H]1CN(C)Cc1ccc2c(c1)OCO2 the results were T cruzi growth-1 inactive and KDM4C inh inactive.
`O=C(CCS(=O)(=O)c1nc(-c2ccccc2)cc(C(F)(F)F)n1)Nc1ccc(Cl)cc1Cl` gave IDH1 mut inh inactive.
`CN(CC(=O)Nc1ccccc1C#N)S(=O)(=O)c1ccccc1` gave IDH1 mut inh inactive.
Screening C[C@H]1CCCCO[C@H](CN(C)Cc2ccc(C(F)(F)F)cc2)[C@@H](C)CN([C@@H](C)CO)C(=O)c2cc(NC(=O)Nc3cccc4ccccc34)ccc2O1 returned T cruzi growth-1 inconclusive, KDM4C inh inactive, T cruzi growth-2 97, T cruzi growth-3 109, 3T3 cytotox inactive and 3T3 cytotox 2 inactive.
`C[C@@H]1CCCCO[C@H](CN(C)S(=O)(=O)c2ccccc2)[C@@H](C)CN([C@@H](C)CO)C(=O)c2cc(NC(=O)CCCN(C)C)ccc2O1` gave IDH1 mut inh inactive, T cruzi growth-1 inactive and KDM4C inh inactive.
`C/C=C/c1ccc2c(c1)O[C@H](CN(C)Cc1ccccc1F)[C@H](C)CN([C@H](C)CO)S2(=O)=O` gave IDH1 mut inh inactive, T cruzi growth-1 109, KDM4C inh inactive, T cruzi growth-2 102, T cruzi growth-3 inactive, 3T3 cytotox inactive and 3T3 cytotox 2 105.
`COc1cccc(C2CC(C(F)(F)F)n3ncc(C(=O)NCc4cccnc4)c3N2)c1` (stereo not given) gave IDH1 mut inh inactive.
O=C(CC1NC2CCCCC2NC1=O)Nc1ccc2c(c1)OCCO2 (stereo not given) was read as IDH1 mut inh inactive.
`Cc1ccc(NC(=O)CSc2nnc(-c3ccco3)n2-c2ccccc2)cc1Cl` gave IDH1 mut inh inactive.
Screening O=C(c1cccc(F)c1)N1CCCCN2[C@H](C1)[C@@H](c1ccc(C#CC3(O)CCCC3)cc1)[C@@H]2CO returned T cruzi growth-1 inactive and KDM4C inh inactive.
CC(=O)N1CCCCN2[C@H](C1)[C@H](c1ccc(-c3ccc(C)cc3)cc1)[C@@H]2CO was read as T cruzi growth-1 100, KDM4C inh inactive, T cruzi growth-2 106, T cruzi growth-3 inactive, 3T3 cytotox inactive and 3T3 cytotox 2 29.
COc1cccc(NC(=O)N(C)C[C@@H]2Oc3cc(C#Cc4ccccc4)ccc3S(=O)(=O)N([C@H](C)CO)C[C@@H]2C)c1 was read as T cruzi growth-1 86, T cruzi growth-2 104, T cruzi growth-3 inconclusive, 3T3 cytotox inactive and 3T3 cytotox 2 inactive.
CS(=O)(=O)N(CC(=O)Nc1ccccc1C(=O)N1CCCC1)c1cccc(F)c1 was read as IDH1 mut inh inactive.
For C[C@@H]1CN([C@H](C)CO)C(=O)c2cc(NC(=O)C3CCCCC3)ccc2O[C@H]1CN(C)Cc1ccc(-c2ccccc2)cc1 the results were IDH1 mut inh inactive, T cruzi growth-1 inconclusive, KDM4C inh inactive, T cruzi growth-2 107.8, T cruzi growth-3 inactive, 3T3 cytotox inactive and 3T3 cytotox 2 39.2.
Screening Cc1cccc(NC(=O)CSc2nnc(-c3ccc(Cl)cc3)n2-c2cccc(C)c2)c1 returned IDH1 mut inh inactive.
O=C(Nc1ccc(C(F)(F)F)cc1)Nc1ccc2c(c1)[C@@H]1C[C@@H](CC(=O)N3CCc4ccccc4C3)O[C@H](CO)[C@@H]1O2 was read as IDH1 mut inh inactive, T cruzi growth-1 138.1, KDM4C inh inactive, T cruzi growth-2 97.5, T cruzi growth-3 inconclusive, 3T3 cytotox inactive and 3T3 cytotox 2 103.9.
`CCN1[C@@H]2c3ccc(-c4ccc(F)cc4)c(=O)n3C[C@@H]2[C@@H](CO)[C@@H]1C(=O)NC1CCC1` gave KDM4C inh inactive.
For C/C=C/c1ccc2c(c1)O[C@H](CN(C)S(=O)(=O)c1ccccc1OC)[C@H](C)CN([C@@H](C)CO)S2(=O)=O the results were IDH1 mut inh inactive, T cruzi growth-1 inactive and KDM4C inh inactive.
Screening CCn1c(SCC(=O)c2ccc(OC)cc2)nnc1-c1ccc(C)cc1 returned IDH1 mut inh inactive.
For Cc1noc(C)c1S(=O)(=O)Nc1ccc2c(c1)C(=O)N([C@H](C)CO)C[C@H](C)[C@H](CN(C)C(=O)Nc1ccc(C(F)(F)F)cc1)OCCCC[C@H](C)O2 the results were IDH1 mut inh inactive, T cruzi growth-1 inactive and KDM4C inh inactive.
